These results are taken from ChEMBL document CHEMBL2424598, “Identification and optimization of pteridinone Toll-like receptor 7 (TLR7) agonists for the oral treatment of viral hepatitis” (J Med Chem, 2013).

The term logD denotes the decadic logarithm of the distribution of all forms, ionised or not, between an organic phase and buffer at a given pH.

Data set [1] is filed under the species Homo sapiens. Nature of the data set: Selectivity ratio of MEC for TLR8-mediated TNFalpha production in human PBMC to MEC for TLR7-mediated IFNalpha production in human PBMC. In short, it runs like this:
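Cryopreserved human PBMCs came from leukapheresis of a single healthy donor selected as a consistent responder. Cells were incubated with compound for 24 h over an eight-point concentration range, and cytokine release was measured. MEC is the lowest concentration giving cytokine levels at least 3-fold above untreated cultures, determined per cytokine.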

Data set [2] has as its target T1, Toll-like receptor 7 (Homo sapiens) (UniProt Q9NYK1).
T1 sequence (whole entry): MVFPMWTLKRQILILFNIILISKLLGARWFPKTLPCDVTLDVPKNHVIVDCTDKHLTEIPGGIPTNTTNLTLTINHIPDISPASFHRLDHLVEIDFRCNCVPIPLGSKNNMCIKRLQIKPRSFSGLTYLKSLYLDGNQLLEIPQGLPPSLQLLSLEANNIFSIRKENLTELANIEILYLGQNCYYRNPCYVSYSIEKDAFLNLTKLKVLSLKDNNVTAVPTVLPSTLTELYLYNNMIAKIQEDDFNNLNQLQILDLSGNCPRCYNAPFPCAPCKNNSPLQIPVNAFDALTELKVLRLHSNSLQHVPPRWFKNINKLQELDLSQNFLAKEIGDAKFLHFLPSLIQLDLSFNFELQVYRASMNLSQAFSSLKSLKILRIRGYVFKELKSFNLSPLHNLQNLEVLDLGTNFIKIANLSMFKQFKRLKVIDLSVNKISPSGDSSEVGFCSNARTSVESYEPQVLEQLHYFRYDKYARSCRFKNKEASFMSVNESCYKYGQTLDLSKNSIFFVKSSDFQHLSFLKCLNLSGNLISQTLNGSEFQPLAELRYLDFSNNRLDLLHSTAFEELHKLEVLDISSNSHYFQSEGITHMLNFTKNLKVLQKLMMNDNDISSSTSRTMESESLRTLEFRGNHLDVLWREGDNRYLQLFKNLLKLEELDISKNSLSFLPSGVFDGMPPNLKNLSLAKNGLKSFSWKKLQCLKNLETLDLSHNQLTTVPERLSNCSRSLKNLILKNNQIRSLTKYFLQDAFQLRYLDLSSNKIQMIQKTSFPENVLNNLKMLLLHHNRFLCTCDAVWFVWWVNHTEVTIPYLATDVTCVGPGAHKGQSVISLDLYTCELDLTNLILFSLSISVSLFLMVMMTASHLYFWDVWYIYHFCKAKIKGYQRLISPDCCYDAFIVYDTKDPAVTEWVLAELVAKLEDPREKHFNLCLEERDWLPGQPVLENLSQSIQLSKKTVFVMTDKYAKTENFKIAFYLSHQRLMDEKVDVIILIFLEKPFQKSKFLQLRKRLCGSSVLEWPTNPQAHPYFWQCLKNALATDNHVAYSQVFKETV
Nature of the data set: Agonist activity at TLR7-mediated IFNalpha production in human PBMC assessed as minimum concentration of compound necessary to generate >3 fold of cytokine levels relative to control. In short, it runs like this: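 Cryopreserved PBMCs from leukapheresis of a single healthy human donor, chosen as a consistent, robust responder to TLR7 agonist stimulation. Cells were incubated with compound for 24 h over an eight-point concentration range. Secreted IFN-α was measured to build dose-response curves. MEC was taken as the lowest concentration giving cytokine levels ≥3-fold over untreated control cultures.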

Data set [3] can be described thus: Lipophilicity, log D of the compound. In kind it is physicochemical. The following applies: octanol/water.

A value given as a limit tells only on which side of the number the result lay.

On to `CCCCOc1nc(N)c2c(n1)N(C)C(Cc1ccc(CN3CCCC3)cc1)C(=O)N2` (configuration not stated), for which, in data set [1], the Ratio was 10. Besides, the MEC in data set [2] stood at 1000 nM.

For the molecule `CCCCOc1nc(N)c2c(n1)N(Cc1cccc(CN3CCCC3)c1)C1(CC1)C(=O)N2`, the Ratio in data set [1] worked out at 3. Also, in data set [2], the MEC amounted to 1000 nM.

For the molecule `Nc1nc(OCc2ccccc2)nc2c1NC(=O)CN2Cc1cccc(CN2CCCC2)c1`, in data set [1], the Ratio is 3.3. In addition, the MEC in data set [2] turned out to be 3000 nM.

Regarding `CCCCCOc1nc(N)c2c(n1)N(Cc1cccc(CN3CCCC3)c1)CC(=O)N2`, in data set [1], the Ratio was 100. For the same molecule, the MEC in data set [2] is 100 nM.

On to `CCCN(C)C(=O)c1nc(N)c2c(n1)N(Cc1cccc(CN3CCCC3)c1)CC(=O)N2`, for which the Ratio in data set [1] came out at 10. Moreover, the MEC in data set [2] was found to be 1000 nM.

For the molecule `CCC(CC)COc1nc(N)c2c(n1)N(Cc1cccc(CN3CCCC3)c1)CC(=O)N2`, the Ratio in data set [1] stood at 30. The MEC in data set [2] was found to be 10 nM.

For the molecule `COCCOc1nc(N)c2[nH]c(=O)c(=O)n(Cc3cccc(CN4CCCC4)c3)c2n1`, the Ratio in data set [1] stood at 3. For the same molecule, the MEC in data set [2] was 100 nM.

In the case of `Nc1nc(OCCC2CC2)nc2c1NC(=O)CN2Cc1cccc(CN2CCCC2)c1`, the Ratio in data set [1] was determined as 10. Moreover, the MEC in data set [2] was 30 nM.

For the molecule `CCCCOc1nc(N)c2c(n1)N1Cc3cccc(CN4CCCC4)c3CC1C(=O)N2` (configuration not stated), the Ratio in data set [1] was 10. Moreover, the MEC in data set [2] came out at 300 nM.

For the molecule `CCCCOc1nc(N)c2[nH]c(=O)c(=O)n(Cc3ccc(CN4CCCC4)cc3)c2n1`, the Ratio in data set [1] worked out at 10. Further, the MEC in data set [2] worked out at 0.32 nM.

With `CCCCOc1nc(N)c2c(n1)N(Cc1cccc(CN3CCCC3)c1)C(C)C(=O)N2` (configuration not stated), the Ratio in data set [1] was 30. Besides, the MEC in data set [2] came out at 300 nM.

For the molecule `CCCCOc1cc2c(c(N)n1)NC(=O)CN2Cc1cccc(CN2CCCC2)c1`, in data set [1], the Ratio was 10. Further, in data set [2], the MEC amounted to 300 nM.

On to `CC(C)COc1nc(N)c2c(n1)N(Cc1cccc(CN3CCCC3)c1)CC(=O)N2`, for which the Ratio in data set [1] was determined as 0. Moreover, the MEC in data set [2] amounted to 10000 nM.

Regarding `CCCCOc1nc(N)c2c(n1)N(Cc1ccc(CCCN3CCCC3)nc1)CC(=O)N2`, the Ratio in data set [1] is 30. Also, the MEC in data set [2] came to 3 nM.

For `CCC[C@H](C)Oc1nc(N)c2c(n1)N(Cc1cccc(CN3CCCC3)c1)CC(=O)N2`, in data set [1], the Ratio turned out to be 33. The MEC in data set [2] stood at 3 nM.

For the molecule `Nc1nc(OCC2CCCCC2)nc2c1NC(=O)CN2Cc1cccc(CN2CCCC2)c1`, in data set [1], the Ratio turned out to be 3.3. The MEC in data set [2] was determined as 3000 nM.

For the molecule `CCCCOc1cc2c([nH]c(=O)c(=O)n2Cc2cccc(CN3CCCC3)c2)c(N)n1`, the Ratio in data set [1] was found to be 10. For the same molecule, in data set [2], the MEC turned out to be 30 nM.

With `COCCOc1cc2c(c(N)n1)NC(=O)CN2Cc1ccc(CN2CCCC2)cc1`, the Ratio in data set [1] worked out at 10. For the same molecule, the MEC in data set [2] is 0.32 nM.

Regarding `CCCCOc1nc(N)c2c(n1)N(Cc1ccc(-c3ccc(CN4CCCC4)cc3)cc1)CC(=O)N2`, the Ratio in data set [1] stood at 3.3. Further, the MEC in data set [2] came to 3 nM.

`CCCCNc1nc(N)c2c(n1)N(Cc1cccc(CN3CCCC3)c1)CC(=O)N2`: the Ratio in data set [1] was determined as 1000. The MEC in data set [2] came out at 10 nM.

Regarding `CCCCCc1nc(N)c2c(n1)N(Cc1cccc(CN3CCCC3)c1)CC(=O)N2`, in data set [1], the Ratio turned out to be 30. Further, the MEC in data set [2] turned out to be 320 nM.

`CCCCOc1nc(N)c2c(n1)N(Cc1ccc3c(c1)CCN(C(C)C)C3)CC(=O)N2`: in data set [1], the Ratio was 10. In addition, in data set [2], the MEC turned out to be 3 nM.

In data set [3], `COCCOc1nc(N)c2c(n1)N(Cc1cccc(CN3CCCC3)c1)CC(=O)N2` registered a log distribution coefficient (logD) of 1. Further, in data set [1], the Ratio amounted to 1000. Further, in data set [2], the MEC was 10 nM.

As for `CCCCOc1nc(N)c2c(n1)N(Cc1cccc(CN3CCCC3)c1)CCC(=O)N2`, the MEC in data set [2] is more than 10000 nM.

As for `CCCCOc1nc(N)c2c(n1)N(Cc1cccc(CN3CCOCC3)c1)CC(=O)N2`, in data set [1], the Ratio is 3.3. Further, in data set [2], the MEC was 300 nM.

For the molecule `CCCCSc1nc(N)c2c(n1)N(Cc1cccc(CN3CCCC3)c1)CC(=O)N2`, in data set [1], the Ratio was found to be 30. Moreover, the MEC in data set [2] was found to be 100 nM.

In the case of `CCCCOc1nc(N)c2c(n1)N(Cc1ccccc1CN1CCCC1)CC(=O)N2`, the Ratio in data set [1] turned out to be 100. For the same molecule, in data set [2], the MEC is 100 nM.

For the molecule `CCCCOc1cc2c([nH]c(=O)c(=O)n2Cc2ccc(-c3cccc(CN4CCCC4)c3)cc2)c(N)n1`, the Ratio in data set [1] is 3. Further, in data set [2], the MEC is 30 nM.

Regarding `CCCCNc1nc(N)c2[nH]c(=O)c(=O)n(Cc3cccc(CN4CCCC4)c3)c2n1`, the Ratio in data set [1] is 30. Moreover, the MEC in data set [2] was 3 nM.

For the molecule `CCCCOc1nc(N)c2c(n1)N(Cc1ccc(CN3CCCC3)cc1)CC(=O)N2`, the Ratio in data set [1] is 10. Also, in data set [2], the MEC amounted to 1 nM.

In the case of `CCCCOc1nc(N)c2c(n1)N(Cc1ccc(-c3cccc(CN4CCCC4)c3)cc1)CC(=O)N2`, the Ratio in data set [1] is 10. In data set [2], the MEC worked out at 3 nM.

Consider `CCCCOc1nc(N)c2c(n1)NC(Cc1cccc(CN3CCCC3)c1)C(=O)N2` (configuration not stated), for which, in data set [2], the MEC is more than 10000 nM.

Take `Nc1nc(OCC2CCOCC2)nc2c1NC(=O)CN2Cc1cccc(CN2CCCC2)c1`: the Ratio in data set [1] is 100. For the same molecule, the MEC in data set [2] worked out at 10 nM.

`CCCN(C)C(=O)c1nc(N)c2[nH]c(=O)c(=O)n(Cc3cccc(CN4CCCC4)c3)c2n1`: the Ratio in data set [1] was determined as 10. Moreover, in data set [2], the MEC was 1000 nM.

On to `CCCCOc1nc(N)c2c(n1)N(C)C(Cc1cccc(CN3CCCC3)c1)C(=O)N2` (configuration not stated), for which the Ratio in data set [1] is 30. The MEC in data set [2] stood at 320 nM.

Take `CCCCOc1cc2c([nH]c(=O)c(=O)n2Cc2ccc(CN3CCCC3)cc2)c(N)n1`: the Ratio in data set [1] amounted to 3. Also, the MEC in data set [2] is 3 nM.

In the case of `CCCCOc1nc(N)c2c(n1)N(Cc1cccc(CN3CCCCC3)c1)CC(=O)N2`, the Ratio in data set [1] is 3.3. For the same molecule, the MEC in data set [2] was determined as 30 nM.

With `CCCCOc1nc(N)c2c(n1)N(Cc1ccccc1)CC(=O)N2`, the Ratio in data set [1] worked out at 0.3.

As for `CCCCOc1nc(N)c2c(n1)N(Cc1ccc(CN3CCCC3)cc1)C(C)C(=O)N2` (configuration not stated), the Ratio in data set [1] is 30. Besides, the MEC in data set [2] was found to be 10 nM.

With `CCCCOc1cc2c([nH]c(=O)c(=O)n2Cc2ccc(-c3ccc(CN4CCCC4)cc3)cc2)c(N)n1`, the Ratio in data set [1] came to 3. The MEC in data set [2] was found to be 10 nM.

`CCCCOc1nc(N)c2[nH]c(=O)n(Cc3cccc(CN4CCCC4)c3)c2n1`: in data set [2], the MEC was determined as 0.03 nM.

On to `COCCNc1nc(N)c2c(n1)N(Cc1cccc(CN3CCCC3)c1)CC(=O)N2`, for which the Ratio in data set [1] is 10. For the same molecule, in data set [2], the MEC stood at 1000 nM.

On to `CCCCOc1cc2c(c(N)n1)NC(=O)CN2Cc1ccc(CN2CCCC2)cc1`, for which, in data set [1], the Ratio stood at 10. Further, in data set [2], the MEC stood at 30 nM.

Take `CCCCOc1nc(N)c2[nH]c(=O)c(=O)n(Cc3cccc(CN4CCCC4)c3)c2n1`: the Ratio in data set [1] worked out at 33. The MEC in data set [2] is 3 nM.

As to `CCCCOc1nc(N)c2c(n1)N(Cc1ccc3c(c1)CN(C(C)C)CC3)CC(=O)N2`, the Ratio in data set [1] was found to be 3. Besides, the MEC in data set [2] worked out at 3 nM.
